Series [1] addresses Cyclin-dependent kinase 17 (Homo sapiens) (UniProt Q00537). Put plainly: Inhibition of PCTAIRE2 Lys2 labeling site in human Huh-7 cell lysate at 1 uM by KiNativ Profiling analysis relative to control. The format is subcellular.
Series [2] concerns the target Phosphatidylinositol 4-kinase type 2-beta (Homo sapiens) (UniProt Q8TCG2). Put plainly: Inhibition of PI4K2B ATP labeling site in human Huh-7 cell lysate at 1 uM by KiNativ Profiling analysis relative to control. The format is subcellular.
In series [3] the target is Mitogen-activated protein kinase 8 (Homo sapiens, UniProt P45983). The series is described as follows: Inhibition of JNK1 Lys2 labeling site in human A-375 cells at 0.5 uM by KiNativ Profiling analysis relative to control. The format is cell-based.
Mitogen-activated protein kinase 8, sequence (P45983 whole entry): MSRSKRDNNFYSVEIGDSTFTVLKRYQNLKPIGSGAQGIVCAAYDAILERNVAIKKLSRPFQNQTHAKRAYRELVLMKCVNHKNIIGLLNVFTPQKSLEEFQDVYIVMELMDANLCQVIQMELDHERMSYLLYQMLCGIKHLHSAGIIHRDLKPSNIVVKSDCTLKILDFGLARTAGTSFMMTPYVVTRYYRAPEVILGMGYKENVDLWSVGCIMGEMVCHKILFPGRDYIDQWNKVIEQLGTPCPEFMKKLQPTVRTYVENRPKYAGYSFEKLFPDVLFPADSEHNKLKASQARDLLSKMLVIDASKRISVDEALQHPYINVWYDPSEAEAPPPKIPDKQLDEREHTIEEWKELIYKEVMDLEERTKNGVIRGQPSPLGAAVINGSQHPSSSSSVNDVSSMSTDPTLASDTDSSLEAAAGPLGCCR
Series [4] concerns the target Tyrosine-protein kinase Lyn (Homo sapiens, UniProt P07948). The series is described as follows: Inhibition of LYN Lys1 labeling site in human A-375 cells at 0.5 uM by KiNativ Profiling analysis relative to control. The format is cell-based.
The nature of series [5]: Half life in Swiss albino mouse at 1 mg/kg, iv measured upto 24 hrs by LC/MS/MS analysis. The format is ADME, organism-based. Conditions: in vivo. The gist of the method: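 Male Swiss albino mice. […] Blood was taken into K2EDTA from three mice per time point, from 0 to 24 h. Plasma was precipitated with acetonitrile and analysed by LC/MS/MS (LLOQ 1.138 ng/mL).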
In series [6] the target is Aurora kinase B (Homo sapiens) (UniProt Q96GD4). Put plainly: Inhibition of AurB ATP Loop labeling site in human A-375 cells at 5 uM by KiNativ Profiling analysis relative to control. The class given is cell-based. The method, boiled down:
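Live A375 melanoma cells were treated with compound at 5 or 0.5 μM, then lysed. The lysates were labeled with a lysine-reactive ATP or ADP-biotin probe. Kinase protection from probe labeling was measured by KiNativ.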

The target of series [7] is T1, Mitogen-activated protein kinase kinase kinase 3 (Homo sapiens) (UniProt Q99759).
T1 sequence (whole entry): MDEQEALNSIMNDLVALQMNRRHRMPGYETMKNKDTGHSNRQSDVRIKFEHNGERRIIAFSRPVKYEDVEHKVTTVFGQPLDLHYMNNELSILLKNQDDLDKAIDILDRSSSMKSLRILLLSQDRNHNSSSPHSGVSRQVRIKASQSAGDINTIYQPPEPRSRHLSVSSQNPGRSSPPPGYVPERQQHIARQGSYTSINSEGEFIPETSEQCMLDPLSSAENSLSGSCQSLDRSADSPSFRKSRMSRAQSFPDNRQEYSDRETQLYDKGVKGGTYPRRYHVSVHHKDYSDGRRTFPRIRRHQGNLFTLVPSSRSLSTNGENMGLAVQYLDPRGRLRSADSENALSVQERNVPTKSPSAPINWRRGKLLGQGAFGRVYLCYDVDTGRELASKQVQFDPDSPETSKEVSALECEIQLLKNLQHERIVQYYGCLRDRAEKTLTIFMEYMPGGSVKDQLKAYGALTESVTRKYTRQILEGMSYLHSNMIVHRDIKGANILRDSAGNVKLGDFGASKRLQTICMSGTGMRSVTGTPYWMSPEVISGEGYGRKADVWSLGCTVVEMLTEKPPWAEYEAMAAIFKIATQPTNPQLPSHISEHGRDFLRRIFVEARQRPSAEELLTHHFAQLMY
The series is described as follows: Inhibition of MAP3K3 Lys2 labeling site in human A-375 cells at 5 uM by KiNativ Profiling analysis relative to control. The class given is cell-based.

In series [8] the target is T2, Serine/threonine-protein kinase 3 (Homo sapiens) (UniProt Q13188).
T2 sequence (whole entry): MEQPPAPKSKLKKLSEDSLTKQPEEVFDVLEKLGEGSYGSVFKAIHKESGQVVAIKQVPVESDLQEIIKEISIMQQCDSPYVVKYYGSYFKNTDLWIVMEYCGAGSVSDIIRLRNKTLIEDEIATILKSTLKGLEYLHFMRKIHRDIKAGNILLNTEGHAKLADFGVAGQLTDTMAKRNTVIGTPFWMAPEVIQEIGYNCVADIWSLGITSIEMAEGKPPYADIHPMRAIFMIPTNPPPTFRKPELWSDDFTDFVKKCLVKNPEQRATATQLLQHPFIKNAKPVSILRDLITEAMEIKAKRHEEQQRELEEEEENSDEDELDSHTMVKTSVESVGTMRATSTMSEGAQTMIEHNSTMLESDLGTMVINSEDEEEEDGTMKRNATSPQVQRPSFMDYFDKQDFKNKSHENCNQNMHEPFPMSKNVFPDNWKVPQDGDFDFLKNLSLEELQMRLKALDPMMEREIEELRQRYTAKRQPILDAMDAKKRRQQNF
Put plainly: Inhibition of MST2 Lys1 labeling site in human A-375 cells at 5 uM by KiNativ Profiling analysis relative to control. The class given is cell-based.

Series [9] addresses Serine/threonine-protein kinase 38-like (Homo sapiens) (UniProt Q9Y2H1). The series is described as follows: Inhibition of NDR2 Lys2 labeling site in human A-375 cells at 5 uM by KiNativ Profiling analysis relative to control. The format is cell-based.
The target in series [10] is Mitogen-activated protein kinase 3 (Homo sapiens) (UniProt P27361). Put plainly: Inhibition of Erk1 Lys2 labeling site harbouring YIHSANVLHRDLKPSNLLINTTCDLK in human A-375 cells at 0.05 uM by KiNativ Profiling analysis relative to control. The class given is cell-based.
Mitogen-activated protein kinase 3 (Homo sapiens), sequence (P27361 whole entry): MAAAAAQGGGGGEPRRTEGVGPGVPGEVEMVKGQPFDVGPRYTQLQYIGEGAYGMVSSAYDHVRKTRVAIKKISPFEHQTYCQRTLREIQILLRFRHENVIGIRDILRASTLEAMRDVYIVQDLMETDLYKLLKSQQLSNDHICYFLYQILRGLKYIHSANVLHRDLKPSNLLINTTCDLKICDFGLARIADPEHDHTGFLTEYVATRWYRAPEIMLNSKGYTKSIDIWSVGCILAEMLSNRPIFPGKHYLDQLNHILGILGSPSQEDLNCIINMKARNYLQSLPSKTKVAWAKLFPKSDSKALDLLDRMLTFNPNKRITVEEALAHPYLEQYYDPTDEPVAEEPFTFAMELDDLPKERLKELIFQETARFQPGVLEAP
For series [11], the target named is Mitogen-activated protein kinase kinase kinase 1 (Homo sapiens) (UniProt Q13233). The series is described as follows: Inhibition of MAP3K1 Lys2 labeling site in human A-375 cells at 0.05 uM by KiNativ Profiling analysis relative to control. The class given is cell-based.
Mitogen-activated protein kinase kinase kinase 1 (Homo sapiens), sequence (Q13233 whole entry): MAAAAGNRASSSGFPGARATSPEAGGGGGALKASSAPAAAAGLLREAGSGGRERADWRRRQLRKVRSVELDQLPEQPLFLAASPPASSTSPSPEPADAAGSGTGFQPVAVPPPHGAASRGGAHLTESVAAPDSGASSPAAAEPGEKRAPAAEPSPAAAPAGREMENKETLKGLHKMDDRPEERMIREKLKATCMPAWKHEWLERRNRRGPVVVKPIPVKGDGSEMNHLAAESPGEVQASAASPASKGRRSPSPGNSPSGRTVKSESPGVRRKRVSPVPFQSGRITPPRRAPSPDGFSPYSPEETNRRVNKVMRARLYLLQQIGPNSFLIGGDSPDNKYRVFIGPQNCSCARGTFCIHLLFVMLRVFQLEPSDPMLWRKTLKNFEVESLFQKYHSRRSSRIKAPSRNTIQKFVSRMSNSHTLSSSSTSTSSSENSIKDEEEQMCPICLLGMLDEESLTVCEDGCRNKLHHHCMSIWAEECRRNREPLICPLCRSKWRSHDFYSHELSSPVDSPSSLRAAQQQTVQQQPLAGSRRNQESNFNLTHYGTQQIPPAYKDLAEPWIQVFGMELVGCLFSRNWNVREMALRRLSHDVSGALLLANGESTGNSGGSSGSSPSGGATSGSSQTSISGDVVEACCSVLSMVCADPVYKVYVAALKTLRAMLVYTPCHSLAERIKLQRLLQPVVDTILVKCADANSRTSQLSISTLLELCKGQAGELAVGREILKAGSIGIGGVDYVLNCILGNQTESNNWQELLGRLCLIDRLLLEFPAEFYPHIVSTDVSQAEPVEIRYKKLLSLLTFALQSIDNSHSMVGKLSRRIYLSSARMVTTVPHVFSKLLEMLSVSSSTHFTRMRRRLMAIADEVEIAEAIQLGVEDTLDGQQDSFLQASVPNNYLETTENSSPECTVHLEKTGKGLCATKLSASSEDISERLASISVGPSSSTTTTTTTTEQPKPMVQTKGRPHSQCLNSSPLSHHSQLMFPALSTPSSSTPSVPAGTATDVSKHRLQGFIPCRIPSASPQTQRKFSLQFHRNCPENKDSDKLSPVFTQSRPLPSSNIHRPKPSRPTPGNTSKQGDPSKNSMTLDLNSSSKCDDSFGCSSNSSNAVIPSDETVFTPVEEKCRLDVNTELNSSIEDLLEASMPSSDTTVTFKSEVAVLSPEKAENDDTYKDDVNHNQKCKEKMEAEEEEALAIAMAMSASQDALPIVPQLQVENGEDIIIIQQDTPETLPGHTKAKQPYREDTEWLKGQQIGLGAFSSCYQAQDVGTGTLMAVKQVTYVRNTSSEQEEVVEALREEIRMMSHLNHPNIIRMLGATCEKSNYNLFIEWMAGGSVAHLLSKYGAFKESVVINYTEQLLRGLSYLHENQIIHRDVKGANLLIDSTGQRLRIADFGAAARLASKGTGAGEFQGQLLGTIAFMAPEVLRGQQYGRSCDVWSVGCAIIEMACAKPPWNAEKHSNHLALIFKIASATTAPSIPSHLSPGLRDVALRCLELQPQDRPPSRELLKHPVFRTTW
Series [12] relates to GEN2.2. The series is described as follows: Inhibition of CL097 induced IKKalpha/beta phosphorylation level in human GEN2.2 cells at 1 uM preincubated with compound for 1 hr followed by CL097 stimulation and measured after 30 mins by Western blot analysis. The class given is functional, cell-based.
Series [13] addresses Ephrin type-A receptor 6 (Homo sapiens) (UniProt Q9UF33). The series is described as follows: Inhibition of EPHA6 (unknown origin) at 10 uM by Ambit Kinomescan binding assay.
Series [14] addresses Serine/threonine-protein kinase PAK 3 (Homo sapiens) (UniProt O75914). Put plainly: Inhibition of PAK3 (unknown origin) at 10 uM by Ambit Kinomescan binding assay.
The nature of series [15]: Inhibition of KHS1 Lys2 labeling site in human A-375 cells at 0.05 uM by KiNativ Profiling analysis relative to control. Conditions: condition cancer.
Series [16] addresses Serine/threonine-protein kinase MARK2 (Homo sapiens) (UniProt Q7KZI7). The series is described as follows: Inhibition of MARK2 K1 labeling site harbouring HILTGKEVAVKIIDKTQLNSSSLQK in human Huh-7 cells at 10 uM by KiNativ Profiling analysis relative to control. The format is cell-based.
Series [17] concerns the target Rho-associated protein kinase (Homo sapiens) (UniProt O75116+Q13464). The series is described as follows: Inhibition of ROCK1/2 K2 labeling site in human Huh-7 cells at 10 uM by KiNativ Profiling analysis relative to control. The class given is cell-based.
For series [18], the target named is Casein kinase I isoform delta (Homo sapiens) (UniProt P48730). The series is described as follows: Inhibition of CK1 delta K2 labeling site in human Huh-7 cells at 1 uM by KiNativ Profiling analysis relative to control. The format is cell-based.
Casein kinase I isoform delta (Homo sapiens), sequence (P48730 whole entry, looked up, canonical isoform): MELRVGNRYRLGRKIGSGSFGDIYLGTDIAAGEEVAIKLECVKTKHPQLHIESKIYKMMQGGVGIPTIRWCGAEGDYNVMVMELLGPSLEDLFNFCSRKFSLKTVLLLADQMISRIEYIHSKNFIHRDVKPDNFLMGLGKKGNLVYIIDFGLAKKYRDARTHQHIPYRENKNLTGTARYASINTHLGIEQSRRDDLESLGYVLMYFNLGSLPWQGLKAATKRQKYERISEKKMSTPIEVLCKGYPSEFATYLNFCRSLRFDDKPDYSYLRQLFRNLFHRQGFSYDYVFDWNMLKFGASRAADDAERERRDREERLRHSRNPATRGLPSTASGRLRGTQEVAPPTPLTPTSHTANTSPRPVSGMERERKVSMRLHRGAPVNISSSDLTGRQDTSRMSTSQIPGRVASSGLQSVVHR
For series [19], the target named is Tyrosine-protein kinase SYK (Homo sapiens) (UniProt P43405). The series is described as follows: Inhibition of SYK (unknown origin) at 10 uM by Ambit Kinomescan binding assay relative to control; values are per cent of control.

Activity calls are given as the source filed them. The calls are words filed in the database; no cut-off is given here.

Tyrosine-protein kinase Lyn, sequence (P07948 2-512 limits assumed): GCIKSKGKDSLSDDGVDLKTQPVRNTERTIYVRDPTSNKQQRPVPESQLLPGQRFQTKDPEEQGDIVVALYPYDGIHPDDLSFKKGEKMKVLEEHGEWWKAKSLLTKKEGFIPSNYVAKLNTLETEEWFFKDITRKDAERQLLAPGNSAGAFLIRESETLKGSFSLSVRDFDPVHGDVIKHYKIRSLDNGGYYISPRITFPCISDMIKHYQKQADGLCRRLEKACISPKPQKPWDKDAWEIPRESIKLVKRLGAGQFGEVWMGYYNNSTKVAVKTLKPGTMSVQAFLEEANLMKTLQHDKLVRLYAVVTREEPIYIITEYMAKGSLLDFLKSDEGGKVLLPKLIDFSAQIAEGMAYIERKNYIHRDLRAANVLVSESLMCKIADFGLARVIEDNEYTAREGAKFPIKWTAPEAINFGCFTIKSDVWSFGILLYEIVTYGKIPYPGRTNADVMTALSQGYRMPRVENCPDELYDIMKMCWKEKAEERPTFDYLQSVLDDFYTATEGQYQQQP
Aurora kinase B (Homo sapiens), sequence (Q96GD4 whole entry): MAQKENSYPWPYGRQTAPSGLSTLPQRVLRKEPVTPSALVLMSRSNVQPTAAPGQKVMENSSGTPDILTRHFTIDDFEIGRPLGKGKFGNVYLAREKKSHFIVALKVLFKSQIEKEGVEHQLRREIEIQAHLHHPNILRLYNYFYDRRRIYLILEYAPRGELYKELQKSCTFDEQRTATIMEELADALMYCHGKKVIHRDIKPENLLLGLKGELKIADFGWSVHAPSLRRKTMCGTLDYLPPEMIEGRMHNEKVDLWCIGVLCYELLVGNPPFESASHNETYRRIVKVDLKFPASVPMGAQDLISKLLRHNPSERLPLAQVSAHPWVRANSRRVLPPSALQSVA
Serine/threonine-protein kinase 38-like (Homo sapiens), sequence (Q9Y2H1 2-464 limits assumed): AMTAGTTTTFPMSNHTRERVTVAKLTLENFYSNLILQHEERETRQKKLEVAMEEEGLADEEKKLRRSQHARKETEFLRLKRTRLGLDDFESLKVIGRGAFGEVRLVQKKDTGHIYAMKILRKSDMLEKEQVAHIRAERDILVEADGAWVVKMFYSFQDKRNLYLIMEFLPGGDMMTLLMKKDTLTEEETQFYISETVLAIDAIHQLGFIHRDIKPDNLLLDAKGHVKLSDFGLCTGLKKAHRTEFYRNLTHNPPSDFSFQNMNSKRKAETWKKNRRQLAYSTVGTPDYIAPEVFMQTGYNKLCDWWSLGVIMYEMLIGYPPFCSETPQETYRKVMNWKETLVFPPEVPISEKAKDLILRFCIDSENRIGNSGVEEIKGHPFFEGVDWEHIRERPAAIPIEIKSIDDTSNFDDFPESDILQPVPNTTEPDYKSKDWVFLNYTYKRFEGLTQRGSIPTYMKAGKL
Cyclin-dependent kinase 17 (Homo sapiens), sequence (Q00537 whole entry, looked up): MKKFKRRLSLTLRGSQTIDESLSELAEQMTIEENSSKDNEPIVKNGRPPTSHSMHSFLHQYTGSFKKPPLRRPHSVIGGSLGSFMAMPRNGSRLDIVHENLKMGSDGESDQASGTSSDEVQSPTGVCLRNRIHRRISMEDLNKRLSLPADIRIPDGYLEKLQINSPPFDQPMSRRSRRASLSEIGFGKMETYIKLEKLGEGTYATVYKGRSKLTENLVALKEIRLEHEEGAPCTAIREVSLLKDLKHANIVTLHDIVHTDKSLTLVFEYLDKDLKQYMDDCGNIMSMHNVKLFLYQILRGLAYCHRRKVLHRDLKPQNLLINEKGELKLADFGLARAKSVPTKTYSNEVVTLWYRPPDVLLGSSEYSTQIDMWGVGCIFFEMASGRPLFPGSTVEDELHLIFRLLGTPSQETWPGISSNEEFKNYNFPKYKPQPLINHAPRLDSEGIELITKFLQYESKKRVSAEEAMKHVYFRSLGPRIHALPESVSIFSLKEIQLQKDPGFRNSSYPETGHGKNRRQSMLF

As to `CNc1cc(Oc2cc(C(=O)Nc3cc(N4CCN(C)CC4)cc(C(F)(F)F)c3)ccc2C)ncn1`, the inhibition in series [1] was -2.1%; in [2], 25%.
Take `CCN1CCN(Cc2ccc(NC(=O)c3ccc(C)c(/C=C/c4cnc5[nH]ccc5c4OC)c3)cc2C(F)(F)F)CC1`: the inhibition in [3] was 40.6%; in [4] it was > 95%; in series [6], 48.5%; in series [7], 11.8%; in [8], 25%; in [9], 20.9%. For the same compound, the inhibition in series [10] was -5.4%; in series [11], 23.1%. The same compound yielded a t1/2 in [5] of 4.66 h.
Turning to `CNc1cc(Oc2cc(C(=O)Nc3cc(-n4cnc(C)c4)cc(C(F)(F)F)c3)ccc2C)ncn1`, in series [12], the inhibition result is “inactive”.
With `CCN1CCN(Cc2ccc(NC(=O)c3ccc(C)c(Oc4ccnc5[nH]ccc45)c3)cc2C(F)(F)F)CC1`, the inhibition was 73.7% in series [3]; 90.5% in series [4]; 31.4% in series [6]; -4.8% in series [7]; 13.7% in series [8]; 16.8% in series [11]. Moreover, the inhibition in series [17] is 4.1%; in [18] it was 18.5%. Further, in series [5], the t1/2 was found to be 2.03 h. Further, the inhibition entry in series [12] was “Active”. Further, the inhibition entry in [13], in series [14] and in series [16] was “inactive” in each case. For the same compound, the inhibition at 0.05 µM in series [15] was -15.4%. The residual activity in series [19] was determined as 6.2%.

For the origin of these results see ChEMBL document CHEMBL5696442, “Discovery of type II inhibitors of TGFβ-activated kinase 1 (TAK1) and mitogen-activated protein kinase kinase kinase kinase 2 (MAP4K2)” (J Med Chem, 2015).
